Variants at the floor of the assay were thinned out.
B1: tRNA (parent)
chain: GUUCCGUUGGCGUAAUGGUAACGCGUCUCCCUCCUAAGGAGAAGACUGCGGGUUCGAGUCCCGUACGGAACG

Variants of: B1
Test: yeast fitness relative to wild type (ratio to wild type); higher = fitter; tRNA-Arg(CCU), competitive growth, 37 C, YPD
Summary of the method: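 Amplicons of the tRNA-Arg(CCU) gene were sequenced, 100-nucleotide paired-end, from the start population and from each end population of a pooled yeast competition. The competition, in six parallel replicates, lasted 24 hours in YPD at 37°C. Fitness relative to wild type was calculated from changes in genotype frequencies. Genotypes had to have ≥ 100 starting reads, and estimates < 0.5 were set to 0.5.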

| Variant | yeast fitness |
| --- | --- |
| U19A G48A G68C | 0.626 |
| U19A G56A | 1 |
| U19A U28A C31G A43G A45G | ≤ 0.5 |
| U19A U28C A69C | 0.674 |
| U19A U32C C49A | ≤ 0.5 |
| U19A U47A G52C | ≤ 0.5 |
| U19A U54A | 0.706 |
| U19A U64A | 0.807 |
| U19C A20C A70U | 0.65 |
| U19C A20C C24A G56A | ≤ 0.5 |
| U19C A20C C31G A70C | ≤ 0.5 |
| U19C A20U | 0.941 |
| U19C A20U C29U G41C | ≤ 0.5 |
| U19C A20U C55A | ≤ 0.5 |
| U19C A21G U26G C49U | 0.745 |
| U19C A21G U26G G48C | 0.624 |
| U19C A36G | 1.01 |
| U19C A36U C62G | 0.529 |
| U19C A37G G58C C61U U64C | ≤ 0.5 |
| U19C A37U C62A U64C | 0.725 |
| U19C A40C G41C | 0.594 |
| U19C A40G G48A | 0.718 |
| U19C A42G C46A C55G | ≤ 0.5 |
| U19C A42U C46U C55G | ≤ 0.5 |

| Variant | yeast fitness |
| --- | --- |
| U19C A42U C46U C55G G63C | ≤ 0.5 |
| U19C A57C | 0.594 |
| U19C A57G | 0.945 |
| U19C A65G | 1 |
| U19C A69C | 0.991 |
| U19C A69G | 0.788 |
| U19C A70C | 1.03 |
| U19C A70U | 0.953 |
| U19C C22A G23A C34U A57C C66U A69C | ≤ 0.5 |
| U19C C22G C34G A70U | ≤ 0.5 |
| U19C C24A U47C | ≤ 0.5 |
| U19C C24G A37U U54G U64A | ≤ 0.5 |
| U19C C24U | 0.969 |
| U19C C24U C27G G38C A57U C60A C62G | ≤ 0.5 |
| U19C C24U C30A | 0.631 |
| U19C C27A C30G A45C | ≤ 0.5 |
| U19C C27A C46A A70C | ≤ 0.5 |
| U19C C27G C30U | 0.55 |
| U19C C27G C46U | 0.673 |
| U19C C27U C33U A40C C55A A65G | ≤ 0.5 |
| U19C C29A G39C A57G C61U C66U | ≤ 0.5 |
| U19C C31G U35A C61A A69C | 0.504 |
| U19C C31G U53G U54A A57U | 0.653 |
| U19C C31U C33G G41A C49G U54C G63A | ≤ 0.5 |

| Variant | yeast fitness |
| --- | --- |
| U19C C31U C33G G41A C49G U54C U59C G63A | ≤ 0.5 |
| U19C C33A A36C C55U | ≤ 0.5 |
| U19C C33G A57G C61G | ≤ 0.5 |
| U19C C33G A57G C61G A69G | 0.65 |
| U19C C33G C34U U54A C66U | 0.524 |
| U19C C34U A43U G52C | ≤ 0.5 |
| U19C C46G A65G | 0.716 |
| U19C C46U A69C | 0.724 |
| U19C C49G | 1.14 |
| U19C C49G G67U | 0.599 |
| U19C C60A | 0.547 |
| U19C C61G | 0.691 |
| U19C C66U | 0.855 |
| U19C G23A C29G | ≤ 0.5 |
| U19C G23A G38A | 0.634 |
| U19C G25A | 0.969 |
| U19C G25A G44C U47A | ≤ 0.5 |
| U19C G25C G51C C60U A69U | ≤ 0.5 |
| U19C G38C G44C C46A | 0.872 |
| U19C G48A C62A | 0.91 |
| U19C G48C C66U | 0.712 |
| U19C G50A | 0.833 |
| U19C G50A C55A | ≤ 0.5 |
| U19C G50A C55A C66A | 0.516 |

| Variant | yeast fitness |
| --- | --- |
| U19C G50A G56A | 0.749 |
| U19C G51C | 0.519 |
| U19C G58C C61U C66U | 0.529 |
| U19C U26C C27A C30G U54A G56A | ≤ 0.5 |
| U19C U26G A57G | ≤ 0.5 |
| U19C U28A G38C G44C C46A | 0.572 |
| U19C U28C C49A | 0.584 |
| U19C U35C C49U C61G | ≤ 0.5 |
| U19C U35G A43G | 0.598 |
| U19C U47A A57C | ≤ 0.5 |
| U19C U53C C61A G68A | ≤ 0.5 |
| U19G A20U | 0.955 |
| U19G A20U C27G A36G | ≤ 0.5 |
| U19G A37G A65U | 0.61 |
| U19G A37G A65U A69U | ≤ 0.5 |
| U19G A42U | 0.991 |
| U19G A43U C66A | 0.6 |
| U19G A43U G51U A65G G68A | ≤ 0.5 |
| U19G A65U | 0.99 |
| U19G C22G C34U C49U | ≤ 0.5 |
| U19G C22G C34U G68C | ≤ 0.5 |
| U19G C22U A70U | 0.746 |
| U19G C22U G52A | ≤ 0.5 |
| U19G C24G | 0.553 |

| Variant | yeast fitness |
| --- | --- |
| U19G C34A | 0.87 |
| U19G C34A G50A | ≤ 0.5 |
| U19G C55G A69U | 0.54 |
| U19G C61G | 0.575 |
| U19G G38A G50A | ≤ 0.5 |
| U19G G38C A57U | 0.552 |
| U19G G39A A40G | 0.56 |
| U19G G41A G48C C49U A57C A70U | ≤ 0.5 |
| U19G G41C C66U | ≤ 0.5 |
| U19G G58C G67C | 0.61 |
| U19G U28G | 0.551 |
| U19G U32G G51C A57U | ≤ 0.5 |
| U19G U47C C66U | 0.786 |
| U19G U47C U64G | 0.536 |
| U19G U64C | 0.841 |
| A20C A21C C27U C46A | 0.6 |
| A20C A21G A57G | 0.744 |
| A20C A21G G50C A65C | ≤ 0.5 |
| A20C A21U C30U C31A G63A | 0.628 |
| A20C A36G G48A C49U | ≤ 0.5 |
| A20C A36U G39C G48A | ≤ 0.5 |
| A20C A37C | 0.762 |
| A20C A37C A43G C55U | ≤ 0.5 |
| A20C A37G C49G U53A C60U A69C | 0.57 |

| Variant | yeast fitness |
| --- | --- |
| A20C A42C A45C G48A | 0.565 |
| A20C A42G | 0.842 |
| A20C A43C A69U A70C | 0.725 |
| A20C A43C C49A U54A G58A C60A | ≤ 0.5 |
| A20C A43C G68U | ≤ 0.5 |
| A20C A45C | 0.843 |
| A20C A45U C55U | ≤ 0.5 |
| A20C A57C C60A | ≤ 0.5 |
| A20C A69U | 1.04 |
| A20C A70G | 0.925 |
| A20C C22U C61G | ≤ 0.5 |
| A20C C24A C27A A36C | ≤ 0.5 |
| A20C C24G C27A G44A U59G A65C | ≤ 0.5 |
| A20C C24G C27U C31G U54C A65C | ≤ 0.5 |
| A20C C24G C33G A42U A57C G67C | 0.645 |
| A20C C24U C27G C49A U53C C62G | ≤ 0.5 |
| A20C C24U C31G A37U C60G | ≤ 0.5 |
| A20C C24U C49U | 0.602 |
| A20C C24U G68C | 0.542 |
| A20C C27A G52A | ≤ 0.5 |
| A20C C27U A36G | 0.62 |
| A20C C27U C34G C61U C62G | 0.616 |
| A20C C27U C66U G67C | ≤ 0.5 |
| A20C C29G G51A | 0.646 |

| Variant | yeast fitness |
| --- | --- |
| A20C C29U C49G | 0.612 |
| A20C C29U C49G A70U | ≤ 0.5 |
| A20C C29U U32A | ≤ 0.5 |
| A20C C30A A65C | 0.583 |
| A20C C30A C33U C34U C49A C62G | ≤ 0.5 |
| A20C C30G | 0.612 |
| A20C C30G C33G | ≤ 0.5 |
| A20C C31A | 0.79 |
| A20C C31A G48A U59C | ≤ 0.5 |
| A20C C31G G48A G50C C60G | 0.722 |
| A20C C31U A40G G52C A65G | 0.551 |
| A20C C33A G41C C49G | 0.519 |
| A20C C33U A37G A45U G48A G56C | ≤ 0.5 |
| A20C C33U A37G C49G A57G | ≤ 0.5 |
| A20C C34A A37G C46A | 0.541 |
| A20C C34G A69U | 0.549 |
| A20C C46A | 1.04 |
| A20C C46A C49G G63A | ≤ 0.5 |
| A20C C46G A70G | 0.668 |
| A20C C49U U59C | 0.588 |
| A20C C55G | 0.59 |
| A20C C60U A69U | 0.617 |
| A20C C61U | 0.806 |

Source: the RNAGym collection of RNA variant scans (doi:10.1126/science.aae0568)
